DDE Tn7 FP inh – disrupts Tn7 cyclic peptide binding to fibrin D-Dimer-E complex; P02675; FP displacement of FITC-Tn7 peptide from fibrin DD(E); 0% = median of compound wells per plate; inhibition, % at 8.3 µM; actives 0.13% (n = 370,000); AID 720508;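 active means inhibition above the mean of compounds falling within the control limits plus 3 SD of them, cut at about 14% in these data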;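 further: 0% = plate median of compound wells and 100% = 10 µM Aha-Tn7 peptide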
Target sequence (P02675 whole entry, looked up): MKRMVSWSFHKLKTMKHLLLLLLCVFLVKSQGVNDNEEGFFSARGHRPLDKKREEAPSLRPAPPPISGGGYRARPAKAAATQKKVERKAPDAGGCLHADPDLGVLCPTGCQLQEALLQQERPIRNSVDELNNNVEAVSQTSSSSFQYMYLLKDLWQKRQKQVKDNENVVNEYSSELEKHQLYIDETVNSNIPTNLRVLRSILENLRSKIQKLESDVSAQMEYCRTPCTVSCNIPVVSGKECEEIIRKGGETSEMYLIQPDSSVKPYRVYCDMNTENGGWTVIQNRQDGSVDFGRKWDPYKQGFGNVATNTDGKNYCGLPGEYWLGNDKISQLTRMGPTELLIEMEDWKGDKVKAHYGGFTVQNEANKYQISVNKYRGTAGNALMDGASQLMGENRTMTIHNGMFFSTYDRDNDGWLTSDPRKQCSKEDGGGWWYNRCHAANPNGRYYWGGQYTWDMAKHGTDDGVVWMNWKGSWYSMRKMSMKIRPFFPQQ
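Measure: % inhibition scaled between sample-field median and high-control FP; Test system: human fibrin DD(E); Quantity: 2 µM final DD(E) protein; Doses: one dose, 8.3 µM nominal; Schedule: compound with protein 10 min, then 3 h after probe, room temperature; Detection: fluorescence polarization; Medium: Tris buffer with calcium and detergent, pH 7.8.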
CRFR2-BP antag – CRF-BP/CRF-R2 complex antagonism | HEK293 CRF-R2/CRF-BP, CRF-induced calcium fluorescence | inhibition, % at 11.8 µM | actives 0.59% (n = 350,000) | AID 588475;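 active means inhibition of the ligand-induced calcium signal above about 50% at the single tested concentration, limit read from the data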
DDE Tn6 FP inh – disrupts Tn6 cyclic peptide binding to fibrin D-Dimer-E complex; P02675; Fibrin DD(E) TRITC-Tn6 fluorescence polarization displacement; inhibition, % at 8.3 µM; actives 0.21% (n = 370,000);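 active means inhibition above a per-campaign cutoff: mean of compounds within control limits plus 3 SD, cut at about 15% in these data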;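 further: 0% = median of all compound wells on the plate and 100% = blocking peptide control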
CRFBP-R2 agonist – CRF-BP/CRF-R2 complex agonism. HEK293 CRF-R2/CRF-BP, calcium dye fluorescence (FLIPR); percent of saturating CRF peptide response. activation, % at 13.2 µM. actives 0.46% (n = 350,000). AID 588473;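 active means activation of at least 50%, plus an integration ratio under a set limit after plate pattern correction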;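 further: plate controls were neutral control wells without compound for no effect and CRF at EC100 for full effect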
Active calls of the source: *; / = no result shown. An excerpt weighted towards active compounds, which were near 1.2% of everything screened.

SMILES	DDE Tn7 FP inh	CRFR2-BP antag	DDE Tn6 FP inh	CRFBP-R2 agonist
CCOC(=O)C1=C(C)N=c2s/c(=C/c3cccc([N+](=O)[O-])c3O)c(=O)n2C1c1ccc(OC)cc1OC (stereo not drawn)	2	59*	-7	-1
Cc1ccc(NC(=O)CSC2=C(C#N)C(c3ccco3)CC(=O)N2)cc1 (stereo not drawn)	-2	109*	2	0
Cc1ccc(C)c(S(=O)(=O)ON2C(=O)c3ccccc3C2=O)c1	5	63*	0	1
O=c1[nH]c2ccccc2c(O)c1-[n+]1ccccc1	2	2	3	-1
O=C(Nc1ncccn1)c1ccc([N+](=O)[O-])cc1Cl	1	/	-2	/
CCN(C[C@H]1[C@@H](c2ccc(C3=CCCC3)cc2)[C@H](CO)N1c1nc(C)c(C)s1)S(=O)(=O)c1ccccc1[N+](=O)[O-]	0	/	-3	/
O=[N+]([O-])c1cc(-c2ccccc2)cc([N+](=O)[O-])c1O	-1	65*	-2	1
O=C(c1cc2ccccn2n1)N1CCN(c2cccc(C(F)(F)F)c2)CC1	6	7	5	-11
O=C(NCCc1ccccc1)C1CCCN(S(=O)(=O)c2cccc3nonc23)C1 (stereo not drawn)	14*	-13	6	-1
O=C1/C(=C\c2ccc(Br)cc2)SC(=S)N1NS(=O)(=O)c1ccccc1	1	58*	-2	0
Cc1n[nH]c(C)c1CCC(=O)N/N=C/c1cccs1	-3	0	5	0
CCc1c(-c2ccccc2Br)ncn1CCc1ccccc1OC	3	/	-1	/
Cc1ccc(C(=O)Nc2nnc(-c3ccco3)o2)cc1C	-1	51*	-4	1
O=C1S/C(=C\c2ccc(O)c([N+](=O)[O-])c2)C(=O)N1Cc1cccc([N+](=O)[O-])c1	-8	92*	-7	5
O=C(O)CCN1C(=O)/C(=C/c2ccc(-c3nc4ccccc4s3)o2)SC1=S	-10	-18	-13	37
O=C1/C(=C/c2ccc(O)cc2)SC(=S)N1Cc1cccnc1	5	-51	4	107*
O=C(N/N=C/c1c(O)n(Cc2ccccc2)c(=O)c2ccccc12)c1cccnc1	-9	-50	-14	64*
Clc1ccccc1Cn1ccc2ccc(-c3ccc4ccn(Cc5ccccc5Cl)c4c3)cc21	4	/	0	/
Cc1cc(-n2c(C)cc(C(=O)CSc3nc4ccccc4c(=O)n3Cc3ccco3)c2C)no1	-8	-51	-6	68*
CCN1C(=O)[C@H]2[C@@H](c3ccc(C(F)(F)F)cc3)N[C@]3(CCCN(Cc4ccco4)C3=O)[C@H]2C1=O	-6	13	0	3
Cc1ccc(-c2ccc(=O)n(Cc3cc(C)ccc3C)n2)cc1	-1	123*	-6	5
Cc1cc(OCC(C)CN2CCC(C(O)(c3ccccc3)c3ccccc3)CC2)ccc1Br (stereo not drawn)	-14	/	2	/
NC(=O)C1CCN(c2ncc(Br)s2)CC1	2	/	7	/
CC1CCCN(CCCNC(=O)c2ccc3c(c2)N(Cc2ccc(F)cc2)C(=O)c2ccccc2S3=O)C1 (stereo not drawn)	-1	-17	2	8
COC(=O)[C@]12C[C@H](CC(=O)NCC3CCCCC3)C(=O)N(Cc3cccc4ccccc34)C1=C[C@H](C1CCCC1)O[C@@H]2C	-2	/	1	/
SMILES	DDE Tn7 FP inh	CRFR2-BP antag	DDE Tn6 FP inh	CRFBP-R2 agonist
O=C(CC(c1ccccc1)c1ccccc1O)NCc1ccccc1Cl (stereo not drawn)	-4	67*	-4	-11
CCOc1ncccc1C(=O)N(CC)CC(=O)NCc1ccc(Cl)cc1	-2	2	1	-1
N#CC(C#N)=C1C=C2C=C(N3CCOCC3)CCC2CC1 (stereo not drawn)	-56	-266	-3	248*
CCCC#Cc1ccc(CC[C@H]2O[C@H]3CC[C@H](CO)O[C@H]3C[C@H]2NC(=O)CN2CCOCC2)cc1	-2	/	2	/
COC(=O)[C@]12C[C@H](CC(=O)NCCCN3CCCC3=O)C(=O)N(Cc3ccco3)C1=C[C@H](C(C)C)O[C@@H]2C1CC1	-2	/	-5	/
O=C(/C=C/c1ccc(N2CCC(c3ccccc3)=N2)cc1)c1ccccc1	-3	-284	-8	311*
N#Cc1ccc(NC(=O)COC(=O)CSc2nnc(-c3ccc(Cl)cc3)o2)cc1	-5	52*	-1	4
CN1C(=O)c2cccc3c(Cl)ccc(c23)C1=O	2	-4	-3	-2

Screening results as filed in PubChem.
